{
  "source": "paper PMC10193561",
  "about": "(ACS Omega, 2023)",
  "key": {"[1]": {"assay": "Solubility measurement in distilled water", "assay_type": "physicochemical", "details": "37 °C, thermodynamic from solid", "how_it_was_run": "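Excess solid test compound in distilled water was shaken 24 h at 37 °C (100 rpm), then centrifuged at 10,000 rpm for 10 min. Supernatant absorbance was read at 217 nm and solubility calculated from a standard curve.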"}, "A549 cells": {"tested_on": "A549 cells", "assay": "Cell proliferation activity assay", "assay_type": "cell-based", "details": "Homo sapiens, A549, read-out: IC50 on A549 cells", "how_it_was_run": "(§1)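 Cells were kept in DMEM with 10% FBS and 1% penicillin–streptomycin at 37 °C and 5% CO2, and passaged with 0.25% trypsin-EDTA at 80–90% confluency. They were seeded at 5 × 10^3 cells/well, grown 24 h, then given test compound at 5, 10, 20, 40, 60, 80 or 100 μM final, with 1% DMSO as control. Read-out was MTT absorbance at 490 nm, as viability versus control. IC50 was fitted from viability data; 3–5 replicates per sample; mean ± SD of three independent experiments.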"}, "MCF-7 cells": {"tested_on": "MCF-7 cells", "assay": "Cell proliferation activity assay", "assay_type": "cell-based", "details": "Homo sapiens, MCF7, read-out: IC50 on MCF-7 cells", "how_it_was_run": "as §1"}, "HeLa cells [2]": {"tested_on": "HeLa cells", "assay": "Cell proliferation activity assay", "assay_type": "cell-based", "details": "Homo sapiens, read-out: IC50 on HeLa cells", "how_it_was_run": "as §1"}, "HeLa cells [3]": {"tested_on": "HeLa cells", "assay": "Annexin V/PI apoptosis assay by flow cytometry", "assay_type": "cell-based", "details": "20 μM, 24 h, control group 6.2%"}},
  "data": [
    {"smiles": "CC(C)=CCC[C@](C)(O)[C@H]1CC[C@]2(C)[C@@H]1[C@H](O)C[C@@H]1[C@@]3(C)CC[C@H](O[C@@H]4O[C@H](CO)[C@@H](O)[C@H](O)[C@H]4O)C(C)(C)[C@@H]3CC[C@]12C", "note": "[Rh2, Ginsenoside Rh2]", "values": [
      {"measurement": "solubility at 24 h", "setting": "[1]", "result": 74, "unit": "µg/mL"},
      {"measurement": "IC50", "setting": "A549 cells", "result": 85.3, "unit": "µM"},
      {"measurement": "IC50", "setting": "MCF-7 cells", "result": 73.6, "unit": "µM"},
      {"measurement": "IC50", "setting": "HeLa cells [2]", "result": 68, "unit": "µM"},
      {"measurement": "percentage of early and late apoptosis", "setting": "HeLa cells [3]", "result": 5.3, "unit": "%"}
    ]}
  ]
}
